Measurements pooled from the literature.
Protocols differ between the studies behind these lines.
Target: Mitogen-activated protein kinase kinase kinase 8 (MAP3K8, Homo sapiens, UniProt P41279)

COc1cc2ncnc(Nc3ccc(Oc4ccccc4)cc3C)c2cc1OC — inhibition (enzyme activity, inhibitor; 1 µM): 33%
Cc1sc(C(=O)NC2COC2)cc1-n1cc(NC(=O)Nc2c(F)cccc2Cl)cn1 — remaining activity (enzyme activity, inhibitor; 10 µM): 105%
CCCS(=O)(=O)Nc1ccc(F)c(C(=O)c2c[nH]c3ncc(-c4ccc(Cl)cc4)cc23)c1F — inhibition (enzyme activity, inhibitor; 1 µM): < 10%
N#CCCc1ccc2c(c1)-c1[nH]c3ccc([N+](=O)[O-])cc3c1CC(=O)N2 — remaining signal (cell-free assay; 0.5 µM): 87.5%
CC/C(=N\NC(=O)NCc1cccc(O)c1)c1ccc(O)c(C)c1O — inhibition (enzyme activity, inhibitor; 0.1 µM): -1.8%
O=C(CSc1nc2nccnc2c(=O)n1CCc1ccccc1)Nc1nccs1 — inhibition (enzyme activity, inhibitor; 10 µM): 5%
CC(C)(C)c1nc(-c2cccc(NS(=O)(=O)c3c(F)cccc3F)c2F)c(-c2ccnc(N)n2)s1 — remaining activity (enzyme activity, inhibitor, radiometric; 1 µM): 85%
O=C1NC(=O)c2cc(Nc3ccc(F)cc3)c(Nc3ccc(F)cc3)cc21 — remaining signal (cell-free assay; 0.5 µM): 96.3%
CC(C)(O)[C@H]1CC[C@H](Nc2ccc3ncc(-c4cccc(C(F)(F)F)c4)n3n2)CC1 — remaining activity (enzyme activity, inhibitor; 1 µM): 107%
CCOc1cc(-c2nncn2C)ccc1Nc1ncc2cc(C)nc(NCC(C)(C)C)c2n1 — inhibition (enzyme activity, inhibitor, FRET; 1 µM): < 15%
CS(=O)(=O)Nc1cccc(-c2csc(NC(=O)CSc3nc4nccnc4c(=O)n3CCc3ccccc3)n2)c1 — inhibition (enzyme activity, inhibitor; 10 µM): 4%
COc1cc2ncnc(Nc3ccc(Oc4ccccc4)c(C)c3C)c2cc1OC — inhibition (enzyme activity, inhibitor; 1 µM): -8%
O=C(Nc1cnn(-c2csc(C(=O)NC3COC3)c2)c1)Nc1ccccc1Cl — remaining activity (enzyme activity, inhibitor; 5 µM): 92.7%
CC(C)(C)c1nc2c(s1)c1nc(N)ncc1c1ccc(NS(=O)(=O)c3c(F)cccc3F)c(F)c12 — remaining activity (enzyme activity, inhibitor, radiometric; 1 µM): 93%
